Measured values reported in ChEMBL document CHEMBL1914395, “Design, synthesis, and biological evaluation of callophycin A and analogues as potential chemopreventive and anticancer agents” (Bioorg Med Chem, 2011).

Columns and labels:
[1] = biological target: NAD(P)H dehydrogenase [quinone] 1 (Mus musculus) (UniProt Q64669); experiment: Induction of quinone reductase 1 activity in mouse Hepa-1c1c7 cells at 50 uM by MTT assay relative to untreated control; assay type: cell-based
Procedure, shortened: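 Hepa 1c1c7 murine hepatoma cells treated with compound at 50 μM. QR1 measured by NADPH-dependent, menadiol-mediated reduction of MTT to formazan. Protein measured by crystal violet staining of identical plates. Specific activity is nmol formazan per mg protein per min. Induction ratio is treated versus DMSO-treated control.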

[2] = biological target: NAD(P)H dehydrogenase [quinone] 1 (Mus musculus) (UniProt Q64669); experiment: Induction of quinone reductase 1 activity in mouse Hepa-1c1c7 cells assessed as cell survival at 50 uM by MTT assay relative to control; assay type: cell-based
[3] = biological target: NAD(P)H dehydrogenase [quinone] 1 (Mus musculus) (UniProt Q64669); experiment: Induction of quinone reductase 1 in mouse Hepa 1c1c7 cells assessed as concentration of compound required to double enzyme activity by MTT assay; assay type: cell-based
Procedure, shortened: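 Dose-response in Hepa 1c1c7 cells, run for substances with induction ratio >2 at 50 μM. QR1 activity measured as menadiol-mediated, NADPH-dependent MTT reduction to formazan, normalised to crystal violet protein content. CD is the concentration that doubles specific activity relative to DMSO control.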

Aromatase = biological target: T1, Aromatase (Homo sapiens, UniProt P11511); experiment: Inhibition of aromatase at 50 uM after 10 mins preincubation by plate reader relative to control
T1 sequence (P11511 whole entry): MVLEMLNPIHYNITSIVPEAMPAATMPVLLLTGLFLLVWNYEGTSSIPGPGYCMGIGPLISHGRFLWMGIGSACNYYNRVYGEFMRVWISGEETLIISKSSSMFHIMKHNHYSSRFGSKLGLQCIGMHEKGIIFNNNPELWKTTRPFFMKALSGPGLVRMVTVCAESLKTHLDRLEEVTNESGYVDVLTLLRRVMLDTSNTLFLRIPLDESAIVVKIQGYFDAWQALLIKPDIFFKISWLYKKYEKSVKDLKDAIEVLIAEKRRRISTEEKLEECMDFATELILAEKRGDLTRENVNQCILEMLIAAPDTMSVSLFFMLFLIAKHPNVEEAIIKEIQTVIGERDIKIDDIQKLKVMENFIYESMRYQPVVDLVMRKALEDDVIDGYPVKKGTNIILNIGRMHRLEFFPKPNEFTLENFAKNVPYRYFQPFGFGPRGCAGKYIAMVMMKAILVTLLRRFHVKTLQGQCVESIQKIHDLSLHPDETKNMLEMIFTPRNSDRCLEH
Procedure, shortened: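 CYP19 enzyme. Compound pre-incubated 10 min with an NADPH-regenerating system (NADP+, glucose 6-phosphate, G6PDH, MgCl2, albumin) in 50 mM potassium phosphate pH 7.4. Enzyme and 0.4 μM dibenzylfluorescein substrate then added, 30 min at 37 °C. Quenched with 2 N NaOH and incubated a further 2 h at 37 °C. Fluorescence read at ex 485/em 530 nm. Compound tested at 50 μM.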

[4] = biological target: T2, Nitric oxide synthase, inducible (Mus musculus) (UniProt P29477); experiment: Inhibition of iNOS-mediated nitric oxide production in LPS-stimulated mouse RAW 264.7 cells at 50 uM pretreated 15 mins before LPS challenge measured after 20 hrs relative to control; assay type: cell-based
T2 sequence (whole entry): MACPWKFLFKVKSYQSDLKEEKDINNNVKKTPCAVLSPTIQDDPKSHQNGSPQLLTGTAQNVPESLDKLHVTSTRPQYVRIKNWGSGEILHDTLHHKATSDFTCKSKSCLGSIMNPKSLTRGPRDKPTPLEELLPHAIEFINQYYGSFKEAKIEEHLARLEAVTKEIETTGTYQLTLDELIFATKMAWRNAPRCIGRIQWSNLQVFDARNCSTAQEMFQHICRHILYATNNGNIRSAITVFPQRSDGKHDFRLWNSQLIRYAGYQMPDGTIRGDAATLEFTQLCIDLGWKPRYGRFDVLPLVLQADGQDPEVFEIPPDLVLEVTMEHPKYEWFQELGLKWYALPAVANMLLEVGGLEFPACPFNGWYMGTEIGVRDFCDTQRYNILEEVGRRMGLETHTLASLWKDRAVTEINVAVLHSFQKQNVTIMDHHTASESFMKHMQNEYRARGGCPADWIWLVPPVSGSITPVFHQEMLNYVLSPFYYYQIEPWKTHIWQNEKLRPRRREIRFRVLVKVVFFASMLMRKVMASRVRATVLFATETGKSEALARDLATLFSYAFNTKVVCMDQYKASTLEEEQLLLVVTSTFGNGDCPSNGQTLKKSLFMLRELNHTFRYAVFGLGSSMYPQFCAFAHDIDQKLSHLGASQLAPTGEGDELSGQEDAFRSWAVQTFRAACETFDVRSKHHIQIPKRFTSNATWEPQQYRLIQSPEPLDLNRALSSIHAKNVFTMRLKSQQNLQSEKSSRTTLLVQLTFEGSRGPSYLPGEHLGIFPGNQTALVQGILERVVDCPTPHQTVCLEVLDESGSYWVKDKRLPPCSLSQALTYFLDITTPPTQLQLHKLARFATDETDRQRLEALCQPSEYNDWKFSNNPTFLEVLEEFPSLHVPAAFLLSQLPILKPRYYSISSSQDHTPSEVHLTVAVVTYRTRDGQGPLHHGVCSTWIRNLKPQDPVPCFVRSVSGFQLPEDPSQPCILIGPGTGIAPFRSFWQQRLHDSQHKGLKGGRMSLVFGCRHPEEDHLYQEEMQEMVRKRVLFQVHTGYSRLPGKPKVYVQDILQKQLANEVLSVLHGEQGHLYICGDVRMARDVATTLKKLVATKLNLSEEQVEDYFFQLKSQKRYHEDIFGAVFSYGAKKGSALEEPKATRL
Procedure, shortened: (§1)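 RAW 264.7 cells cultured 24 h at 37°C, then given serially diluted compounds for 15 min before LPS (1 μg/mL) for 20 h. Nitrite in the medium measured with Griess reagent at 540 nm against a sodium nitrite standard curve. Cytotoxicity checked by SRB under the same conditions.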

[5] = biological target: T2, Nitric oxide synthase, inducible (Mus musculus); experiment: Inhibition of iNOS-mediated nitric oxide production in LPS-stimulated mouse RAW 264.7 cells assessed as cell survival at 50 uM pretreated 15 mins before LPS challenge measured after 20 hrs relative to control; assay type: cell-based
Procedure, shortened: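 RAW 264.7 cells were incubated at 37°C, 5% CO2 for 24 h. They were then exposed to compound for 15 min before LPS (1 μg/mL) was added for 20 h. Cytotoxicity was measured by SRB staining under the same conditions. Survival is expressed as % relative to vehicle-treated controls at 50 μM.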

HEK293 [6] = experiment: Inhibition of TNF-alpha-induced NFkappaB activation in human HEK293 cells at 50 uM after 6 hrs by luciferase assay relative to control; assay type: cell-based
Procedure, shortened: (§2)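 Cells incubated 6 h with TNFα plus test compound, then luciferase activity measured. Results expressed as percent of TNFα-treated control. Screening concentration 50 μM.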

HEK293 [7] = experiment: Inhibition of TNF-alpha-induced NFkappaB activation in human HEK293 cells assessed as cell survival at 50 uM after 6 hrs by luciferase assay relative to control; assay type: cell-based
MCF7 = experiment: Antiproliferative activity against human MCF7 cells assessed as survival at 50 uM after 72 hrs by SRB assay relative to control; assay type: functional; details: MCF7, 72 h, read-out: Survival
Procedure, shortened: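 MCF7 cells (1 × 10^4 per well) were plated onto compound and kept at 37°C, 5% CO2 for 72 h. Cells were fixed in 10% TCA for 30 min and stained with 0.4% SRB in 1% acetic acid for 30 min. Bound dye was dissolved in 10 mM Tris (pH 10.0) and read at 515 nm. Survival is given as % of DMSO-treated controls, screened at 50 μM.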

[8] = biological target: T3, Nitric oxide synthase, inducible (Mus musculus, UniProt P29477); experiment: Inhibition of iNOS-mediated nitric oxide production in LPS-stimulated mouse RAW 264.7 cells pretreated 15 mins before LPS challenge measured after 20 hrs relative to control; assay type: cell-based; procedure, shortened: as §1
T3 sequence (P29477 whole entry): T2 sequence (whole entry)

[9] = Inhibition of TNF-alpha-induced NFkappaB activation in human HEK293 cells after 6 hrs by luciferase assay; assay type: cell-based; details: HEK293, 6 h; procedure, shortened: as §2

NAD(P)H dehydrogenase [quinone] 1 (Mus musculus), sequence (Q64669 whole entry): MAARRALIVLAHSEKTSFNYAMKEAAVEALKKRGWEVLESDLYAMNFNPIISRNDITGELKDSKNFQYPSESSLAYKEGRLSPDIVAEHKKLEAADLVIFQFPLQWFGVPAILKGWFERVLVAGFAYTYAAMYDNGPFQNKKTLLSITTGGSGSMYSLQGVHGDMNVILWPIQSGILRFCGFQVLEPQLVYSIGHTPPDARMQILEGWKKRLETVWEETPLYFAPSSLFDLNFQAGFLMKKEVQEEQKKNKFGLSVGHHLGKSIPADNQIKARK

Row | SMILES | Ratio [1] | Survival [2] | CD [3] | inhibition at 50 µM (Aromatase) | inhibition [4] | Survival [5] | inhibition (HEK293 [6]) | Survival (HEK293 [7]) | viability at 50 µM (MCF7) | IC50 [8] | IC50 [9]
1 | O=C(O)[C@@H]1Cc2c([nH]c3ccccc23)CN1CC1CC1 | 2.4 | 90.7% | 27.6 µM | 30.2% | -7% | 135% | 33.7% | 234% | 108% |  | 
2 | COC(=O)[C@@H]1Cc2c([nH]c3ccccc23)CN1Cc1ccccc1 | 1.6 | 100% |  | 31.5% | 68.2% | 85.9% | 60.4% | 28.8% |  | 32 µM | 30.7 µM
3 | COC(=O)[C@@H]1Cc2c([nH]c3ccccc23)CN1 | 1.1 | 125% |  | 18.3% | 12.5% | 104% | 58.3% | 38.6% |  |  | 38.9 µM
4 | COC(=O)[C@H]1Cc2c([nH]c3ccccc23)CN1C(=O)NC(C)C | 2.7 | 77% | 8.6 µM | 32.6% | 16.2% | 89.4% | 73.7% | 143% | 66.1% |  | 21.2 µM
5 | C=CCOC(=O)N1Cc2[nH]c3ccccc3c2C[C@@H]1C(=O)OC | 2.8 | 77.3% | 15.9 µM | 35.1% | 57.1% | 91.6% | 50.7% | 97.6% | 69.5% | 27.7 µM | 
6 | C=CCOC(=O)N1Cc2[nH]c3ccccc3c2C[C@H]1C(=O)O | 2.4 | 82.9% | 26.5 µM | 38.4% | -6.3% | 135% | 35.6% | 109% |  |  | 
7 | O=C(O)[C@@H]1Cc2c([nH]c3ccccc23)CN1S(=O)(=O)c1ccc(Br)cc1 | 1.3 | 97.8% |  | 23.2% | 50% | 80.6% | 55.4% | 247% | 77% | 49.7 µM | 
8 | C#CCN1Cc2[nH]c3ccccc3c2C[C@H]1C(=O)O | 2.2 | 91.9% | 18.7 µM | 30.5% | 7% | 126% | 50.2% | 228% | 112% |  | 
9 | C#CCN1Cc2[nH]c3ccccc3c2C[C@@H]1C(=O)OC | 2 | 77.2% | 50 µM | 31.7% | 41.1% | 114% | 43.6% | 227% |  |  | 
10 | COC(=O)[C@H]1Cc2c([nH]c3ccccc23)CN1Cc1ccccc1 | 1.2 | 96.8% |  | 38.4% | 74.7% | 81.2% | 54.4% | 77.1% |  | 32.9 µM | 44.2 µM
11 | COC(=O)[C@H]1Cc2c([nH]c3ccccc23)CN1 | 1.1 | 115% |  | 14.3% | 7.2% | 116% | 58.4% | 60.3% |  |  | 22.1 µM
12 | O=C(O)[C@@H]1Cc2c([nH]c3ccccc23)CN1Cc1ccccc1 | 2.4 | 105% | 8.1 µM | 28% | 6.9% | 119% | 59.5% | 49.1% |  |  | 21.4 µM
13 | COC(=O)[C@H]1Cc2c([nH]c3ccccc23)CN1Cc1ccc(O)cc1 | 1.8 | 98.6% |  | 38.7% | 63.7% | 87.3% | 33.5% | 122% | 100% | 37.5 µM | 
14 | Cc1ccc(S(=O)(=O)N[C@@H](Cc2ccccc2)C(=O)CCl)cc1 [TPCK] |  |  |  |  |  |  |  |  |  |  | 4.9 µM
